We go through 15 compounds from ChEMBL document CHEMBL3259614, “Design, synthesis, and structure-activity relationship studies of novel fused heterocycles-linked triazoles with good activity and water solubility” (J Med Chem, 2014).

Assay type in all cases: functional
For test [1], the system named is Candida albicans. Kind of test: Antimicrobial activity against Candida albicans SC5314 after 24 hrs by serial dilution method. The note with it: SC5314, 24 h. The essentials: (§1)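 Broth serial dilution MIC in 96-well plates following NCCLS/CLSI methods. Compounds were dissolved in DMSO and serially diluted in growth medium, with incubation at 35 °C. […] C. parapsilosis 22019 served as the quality-control strain in each assay.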

Test [2] has as its system Candida albicans. Briefly: Antimicrobial activity against Candida albicans Y0109 after 24 hrs by serial dilution method. The note with it: Y0109, 24 h. The essentials: as §1
Test [3] relates to Candida parapsilosis. Kind of test: Antimicrobial activity against Candida parapsilosis 22019 after 24 hrs by serial dilution method. The note with it: Lodderomyces parapsilosis, 22019, 24 h. The essentials: as §1
The test system of test [4] is Cryptococcus neoformans. Kind of test: Antimicrobial activity against Cryptococcus neoformans 32609 after 72 hrs by serial dilution method. The note with it: Cryptococcus neoformans, 32609, 72 h. Put shortly: as §1
Test [5] relates to Nakaseomyces glabratus. Kind of test: Antimicrobial activity against Candida glabrata 537 after 24 hrs by serial dilution method. The note with it: Nakaseomyces glabratus, 537, 24 h. The essentials:
as §1

Test [6] concerns Aspergillus fumigatus. Briefly: Antimicrobial activity against Aspergillus fumigatus 7544 after 48 hrs by serial dilution method. The note with it: Aspergillus fumigatus, 7544, 48 h. Put shortly:
as §1

Values after ≈ are worked out from the molar mass of the structure shown.

The term MIC denotes the smallest concentration in the dilution series that meets the test's criterion for growth inhibition. Read a low MIC as greater potency. Turning to `C[C@@H](N1CCn2nc(-c3ccc(F)nc3)nc2C1)[C@](O)(Cn1cncn1)c1ccc(F)cc1F`, the MIC in test [1] is 0.0156 mg/L (≈ 0.0332 µM); in test [2], 0.0625 mg/L (≈ 0.133 µM); in test [3] it was 0.0625 mg/L (≈ 0.133 µM); in test [4], 0.0312 mg/L (≈ 0.0664 µM); in test [5] it was 0.0312 mg/L (≈ 0.0664 µM); in test [6], 2 mg/L (≈ 4.25 µM).
Consider `C[C@@H](N1CCn2nc(-c3cncc(F)c3)nc2C1)[C@](O)(Cn1cncn1)c1ccc(F)cc1F`, for which the MIC in test [1] came to 0.125 mg/L (≈ 0.266 µM); in test [2], 0.125 mg/L (≈ 0.266 µM); in test [3], 0.125 mg/L (≈ 0.266 µM); in test [4], 0.125 mg/L (≈ 0.266 µM); in test [5] it was 1 mg/L (≈ 2.13 µM); in test [6], 32 mg/L (≈ 68 µM).
For the compound `C[C@@H](N1CCn2nc(-c3cncc(C#N)c3)nc2C1)[C@](O)(Cn1cncn1)c1ccc(F)cc1F`, the MIC was 0.125 mg/L (≈ 0.262 µM) in test [1]; 0.125 mg/L (≈ 0.262 µM) in test [2]; 0.25 mg/L (≈ 0.524 µM) in test [3]; 0.125 mg/L (≈ 0.262 µM) in test [4]; 1 mg/L (≈ 2.09 µM) in test [5]; 64 mg/L (≈ 134 µM) in test [6].
As for `COc1ccc(-c2nc3n(n2)CCN([C@H](C)[C@](O)(Cn2cncn2)c2ccc(F)cc2F)C3)cn1`, the MIC is 0.0625 mg/L (≈ 0.13 µM) in test [1]; 0.125 mg/L (≈ 0.259 µM) in test [2]; 0.125 mg/L (≈ 0.259 µM) in test [3]; 0.25 mg/L (≈ 0.518 µM) in test [4]; 0.5 mg/L (≈ 1.04 µM) in test [5]; 32 mg/L (≈ 66.3 µM) in test [6].
Take `Cc1ncc(-c2nc3n(n2)CCN([C@H](C)[C@](O)(Cn2cncn2)c2ccc(F)cc2F)C3)cn1`: the MIC turned out to be 0.0625 mg/L (≈ 0.134 µM) in test [1]; 0.125 mg/L (≈ 0.267 µM) in test [2]; 0.125 mg/L (≈ 0.267 µM) in test [3]; 0.125 mg/L (≈ 0.267 µM) in test [4]; 0.25 mg/L (≈ 0.535 µM) in test [5]; 32 mg/L (≈ 68.5 µM) in test [6].
Turning to `COc1ncc(-c2nc3n(n2)CCN([C@H](C)[C@](O)(Cn2cncn2)c2ccc(F)cc2F)C3)cn1`, the MIC was 0.0625 mg/L (≈ 0.129 µM) in test [1]; 0.125 mg/L (≈ 0.259 µM) in test [2]; 0.25 mg/L (≈ 0.517 µM) in test [3]; 0.5 mg/L (≈ 1.03 µM) in test [4]; 0.25 mg/L (≈ 0.517 µM) in test [5]; 32 mg/L (≈ 66.2 µM) in test [6].
With `C[C@@H](N1CCc2nc(Br)sc2C1)[C@](O)(Cn1cncn1)c1ccc(F)cc1F`, the MIC in test [1] is 1 mg/L (≈ 2.13 µM); in test [2] it was 1 mg/L (≈ 2.13 µM); in test [3], 1 mg/L (≈ 2.13 µM); in test [4] it was 0.5 mg/L (≈ 1.06 µM); in test [5], 1 mg/L (≈ 2.13 µM); in test [6], 32 mg/L (≈ 68 µM).
With `C[C@@H](N1CCc2nc(-c3ccc(Cl)cc3)sc2C1)[C@](O)(Cn1cncn1)c1ccc(F)cc1F`, the MIC in test [1] is 0.5 mg/L (≈ 0.996 µM); in test [2] it was 1 mg/L (≈ 1.99 µM); in test [3] it was 2 mg/L (≈ 3.98 µM); in test [4] it was 1 mg/L (≈ 1.99 µM); in test [5], 1 mg/L (≈ 1.99 µM); in test [6], 32 mg/L (≈ 63.7 µM).
As for `C[C@@H](N1CCc2nc(-c3ccc(C(F)(F)F)cc3)sc2C1)[C@](O)(Cn1cncn1)c1ccc(F)cc1F`, the MIC in test [1] came to 1 mg/L (≈ 1.87 µM); in test [2], 2 mg/L (≈ 3.73 µM); in test [3], 2 mg/L (≈ 3.73 µM); in test [4], 2 mg/L (≈ 3.73 µM); in test [5] it was 1 mg/L (≈ 1.87 µM); in test [6], 32 mg/L (≈ 59.8 µM).
On to `COc1ccc(-c2nc3c(s2)CN([C@H](C)[C@](O)(Cn2cncn2)c2ccc(F)cc2F)CC3)cc1`, for which the MIC is 1 mg/L (≈ 2.01 µM) in test [1]; 1 mg/L (≈ 2.01 µM) in test [2]; 0.5 mg/L (≈ 1 µM) in test [3]; 1 mg/L (≈ 2.01 µM) in test [4]; 1 mg/L (≈ 2.01 µM) in test [5]; 16 mg/L (≈ 32.2 µM) in test [6].
On to `Cc1ccc(-c2nc3c(s2)CN([C@H](C)[C@](O)(Cn2cncn2)c2ccc(F)cc2F)CC3)cc1`, for which the MIC in test [1] is 0.5 mg/L (≈ 1.04 µM); in test [2], 1 mg/L (≈ 2.08 µM); in test [3], 0.5 mg/L (≈ 1.04 µM); in test [4] it was 0.5 mg/L (≈ 1.04 µM); in test [5], 1 mg/L (≈ 2.08 µM); in test [6], 16 mg/L (≈ 33.2 µM).
For the compound `C[C@@H](N1CCc2nc(-c3ccc(F)cc3)sc2C1)[C@](O)(Cn1cncn1)c1ccc(F)cc1F`, the MIC in test [1] is 1 mg/L (≈ 2.06 µM); in test [2] it was 1 mg/L (≈ 2.06 µM); in test [3], 2 mg/L (≈ 4.12 µM); in test [4] it was 1 mg/L (≈ 2.06 µM); in test [5], 4 mg/L (≈ 8.24 µM); in test [6], 16 mg/L (≈ 33 µM).
On to `C[C@@H](N1CCc2nc(-c3ccc(Br)cc3)sc2C1)[C@](O)(Cn1cncn1)c1ccc(F)cc1F`, for which the minimum inhibitory concentration (MIC) came to 1 mg/L (≈ 1.83 µM) in test [1]; 1 mg/L (≈ 1.83 µM) in test [2]; 4 mg/L (≈ 7.32 µM) in test [3]; 1 mg/L (≈ 1.83 µM) in test [4]; 2 mg/L (≈ 3.66 µM) in test [5]; 16 mg/L (≈ 29.3 µM) in test [6].
`CC(C)c1ccc(-c2nc3c(s2)CN([C@H](C)[C@](O)(Cn2cncn2)c2ccc(F)cc2F)CC3)cc1`: the minimal inhibitory concentration (MIC) came out at 0.5 mg/L (≈ 0.981 µM) in test [1]; 1 mg/L (≈ 1.96 µM) in test [2]; 0.5 mg/L (≈ 0.981 µM) in test [3]; 1 mg/L (≈ 1.96 µM) in test [4]; 1 mg/L (≈ 1.96 µM) in test [5]; 16 mg/L (≈ 31.4 µM) in test [6].
With `C[C@@H](N1CCc2nc(-c3cccc(Cl)c3)sc2C1)[C@](O)(Cn1cncn1)c1ccc(F)cc1F`, the MIC in test [1] was 4 mg/L (≈ 7.97 µM); in test [2], 4 mg/L (≈ 7.97 µM); in test [3] it was 2 mg/L (≈ 3.98 µM); in test [4], 2 mg/L (≈ 3.98 µM); in test [5], 4 mg/L (≈ 7.97 µM); in test [6], 32 mg/L (≈ 63.7 µM).
